Source: ChEMBL document CHEMBL1154183, “Structure-based optimization of potent and selective inhibitors of the tyrosine kinase erythropoietin producing human hepatocellular carcinoma receptor B4 (EphB4)” (J Med Chem, 2009)

Columns and labels:
[1] = biological target: T1, Ephrin type-B receptor 4 (Homo sapiens, UniProt P54760); experiment: Inhibition of EphB4 assessed as blockade of synthetic substrate phosphorylation by FRET assay
T1 sequence (P54760 whole entry): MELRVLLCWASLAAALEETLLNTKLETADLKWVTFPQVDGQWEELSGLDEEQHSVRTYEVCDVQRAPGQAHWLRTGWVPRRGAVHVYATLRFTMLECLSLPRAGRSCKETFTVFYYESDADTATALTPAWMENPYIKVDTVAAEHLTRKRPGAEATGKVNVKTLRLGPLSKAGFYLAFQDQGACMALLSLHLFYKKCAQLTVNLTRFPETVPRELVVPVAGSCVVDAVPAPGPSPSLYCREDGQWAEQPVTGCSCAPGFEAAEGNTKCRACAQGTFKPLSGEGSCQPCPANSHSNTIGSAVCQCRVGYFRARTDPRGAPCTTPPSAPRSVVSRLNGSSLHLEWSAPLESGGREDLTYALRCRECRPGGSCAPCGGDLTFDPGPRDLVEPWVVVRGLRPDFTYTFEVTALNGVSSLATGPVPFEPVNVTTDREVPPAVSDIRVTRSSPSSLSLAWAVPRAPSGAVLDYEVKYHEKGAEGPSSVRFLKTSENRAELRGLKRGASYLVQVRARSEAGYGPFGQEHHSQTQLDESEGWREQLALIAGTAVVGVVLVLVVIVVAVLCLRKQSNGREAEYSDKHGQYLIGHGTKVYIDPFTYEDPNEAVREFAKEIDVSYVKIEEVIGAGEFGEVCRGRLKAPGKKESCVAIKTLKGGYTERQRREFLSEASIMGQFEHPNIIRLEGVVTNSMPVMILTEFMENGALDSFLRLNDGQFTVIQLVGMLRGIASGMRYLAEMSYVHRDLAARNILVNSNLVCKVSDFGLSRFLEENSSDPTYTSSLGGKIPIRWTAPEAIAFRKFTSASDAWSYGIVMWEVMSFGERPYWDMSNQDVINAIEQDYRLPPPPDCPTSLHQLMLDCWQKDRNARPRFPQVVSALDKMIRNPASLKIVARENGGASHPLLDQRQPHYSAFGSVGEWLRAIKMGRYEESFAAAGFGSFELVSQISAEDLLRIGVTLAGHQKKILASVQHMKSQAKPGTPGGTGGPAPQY

[2] = biological target: T1, Ephrin type-B receptor 4; experiment: Inhibition of EphB4 by [gamma33-P]ATP based assay
[3] = biological target: T2, Ephrin type-B receptor 4 (Homo sapiens) (UniProt P54760); experiment: Inhibition of EphB4 assessed as blockade of synthetic substrate phosphorylation at 10 uM by FRET assay; set-up: scale not given: the % may be the effect or the level left
T2 sequence (whole entry): T1 sequence (P54760 whole entry)
Procedure, shortened: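 Z'-LYTE FRET kinase assay with Tyr 1 peptide substrate. Final EphB4 25 ng/μL, ATP 125 μM (near Km), 30 °C for 2 h. Excitation 400 nm, emission at 445 and 520 nm, read as fluorescence progress curves. Inhibition of substrate phosphorylation was measured.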

IC50 [1] [nM] | SMILES | also measured
1200 | COc1ccccc1-n1c(-c2cccc(O)c2C)cn2c3c(=O)[nH]c(=O)n(C)c3nc12 | –
368 | COc1ccccc1-n1c(-c2cccc(O)c2)cn2c3c(=O)[nH]c(=O)n(C)c3nc12 | IC50 [2]: 213 nM
> 20000 | COc1ccccc1-n1c(-c2ccc3c(c2)OCO3)cn2c3c(=O)[nH]c(=O)n(C)c3nc12 | –
> 20000 | COc1ccccc1-n1c(-c2ccc(C#N)cc2)cn2c3c(=O)[nH]c(=O)n(C)c3nc12 | –
> 20000 | COc1ccccc1-n1c(-c2ccc(C(=O)O)cc2)cn2c3c(=O)[nH]c(=O)n(C)c3nc12 | –
236 | COc1ccccc1-n1c(-c2ccc(O)cc2C)cn2c3c(=O)[nH]c(=O)n(C)c3nc12 | –
> 20000 | COc1ccccc1-n1c(-c2ccc([N+](=O)[O-])cc2)cn2c3c(=O)[nH]c(=O)n(C)c3nc12 | –
> 10000 | COc1ccccc1-n1c(-c2cccc(C)c2)cn2c3c(=O)[nH]c(=O)n(C)c3nc12 | –

More lines, now with the values behind:

SMILES | IC50 [1] [nM] | also measured
CCCCn1c(-c2ccccc2O)cn2c3c(=O)[nH]c(=O)n(C)c3nc12 | 1600 | –
COc1ccccc1-n1c(-c2ccc(O)cc2)cn2c3c(=O)[nH]c(=O)n(C)c3nc12 | – | Activity [3]: 59%
COc1ccccc1-n1c(-c2ccc(F)cc2)cn2c3c(=O)[nH]c(=O)n(Cc4ccccc4)c3nc12 | > 10000 | –
Cn1c(=O)[nH]c(=O)c2c1nc1n(CCCCO)c(-c3ccccc3)cn21 | – | IC50 [2]: 5680 nM
CCCCn1c(-c2ccc(C)cc2)cn2c3c(=O)[nH]c(=O)n(C)c3nc12 | – | Activity [3]: 38%
Cn1c(=O)[nH]c(=O)c2c1nc1n(CCCCO)c(-c3ccc4c(c3)OCO4)cn21 | – | Activity [3]: 42%
COc1ccccc1-n1c(-c2ccc(F)cc2)cn2c3c(=O)[nH]c(=O)[nH]c3nc12 | 5400 | –
CCCCn1c(-c2ccc(O)cc2)cn2c3c(=O)[nH]c(=O)n(C)c3nc12 | 558 | –
CCCCn1c(-c2cccc(OC)c2)cn2c3c(=O)[nH]c(=O)n(C)c3nc12 | – | Activity [3]: 36%
CCCCn1c(-c2ccc(OC)cc2)cn2c3c(=O)[nH]c(=O)n(C)c3nc12 | > 10000 | –
CCCCn1c(-c2ccccc2OC)cn2c3c(=O)[nH]c(=O)n(C)c3nc12 | > 10000 | –
CCCCn1c(-c2cccc(O)c2)cn2c3c(=O)[nH]c(=O)n(C)c3nc12 | 691 | –
COc1ccccc1-n1c(-c2ccccc2)cn2c3c(=O)[nH]c(=O)n(Cc4ccccc4)c3nc12 | > 10000 | –
COc1ccccc1-n1c(-c2ccccc2O)cn2c3c(=O)[nH]c(=O)n(C)c3nc12 | – | Activity [3]: 64%
COc1ccccc1-n1c(-c2cccc3c2OCO3)cn2c3c(=O)[nH]c(=O)n(C)c3nc12 | – | Activity [3]: 30%
CCCCn1c(-c2cccc(C)c2)cn2c3c(=O)[nH]c(=O)n(C)c3nc12 | – | Activity [3]: 37%
